M4 ag: CHRM4 agonism in calcium assay; activation, % at 3 µM; CHO-K1 hM4/Gqi5, Fluo-8 calcium fluorescence; vehicle 0%, full acetylcholine response 100%; actives 0.14% (n = 360,000); AID 624127;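 active = activation above the run mean over all test wells plus 3 SD, cut at about 32% in these data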;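 note: peak over basal fluorescence ratio per well then scaled between controls; 0% = DMSO wells and 100% = acetylcholine at EC100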
Target sequence (P08173 whole entry, looked up): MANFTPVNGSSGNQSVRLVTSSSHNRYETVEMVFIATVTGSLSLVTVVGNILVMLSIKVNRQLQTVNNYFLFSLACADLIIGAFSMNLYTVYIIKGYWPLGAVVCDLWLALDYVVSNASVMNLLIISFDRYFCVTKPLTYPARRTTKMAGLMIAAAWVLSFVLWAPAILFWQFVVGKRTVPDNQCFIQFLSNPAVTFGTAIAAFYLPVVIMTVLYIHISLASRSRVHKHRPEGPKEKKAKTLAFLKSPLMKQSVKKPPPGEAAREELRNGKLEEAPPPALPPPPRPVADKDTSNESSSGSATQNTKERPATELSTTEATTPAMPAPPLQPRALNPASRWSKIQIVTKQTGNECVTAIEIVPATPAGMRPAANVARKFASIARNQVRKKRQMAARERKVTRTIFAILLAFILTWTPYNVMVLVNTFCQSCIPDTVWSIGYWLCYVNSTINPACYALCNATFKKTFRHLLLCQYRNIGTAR
CHRM5 agonist: agonists of human muscarinic M5 receptor (CHRM5); P08912; CHO-K1 hM5 cells, Fluo-8 calcium fluorescence; 0% DMSO wells, 100% maximal acetylcholine response; actives 0.19% (n = 360,000); activation, % at 3 µM;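 active = activation above the run's mean over test compounds plus 3 SD, cut at about 23% in these data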;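 note: signal is peak over basal fluorescence ratio across the kinetic read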
CHRM4 antagonist: CHRM4 antagonism in calcium assay | P08173 | CHO-hM4 cells, ACh EC80, Fluo-8 calcium fluorescence | inhibition, % at 3 µM | actives 0.73% (n = 360,000);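 active = inhibition above its plate's cutoff, the mean inhibition of sample wells plus 3 SD, cut at about 27% in these data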;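 note: 0% = acetylcholine EC80 with DMSO and 100% = DMSO without agonist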
CHRM4 PAM: positive allosteric modulators of human muscarinic M4 receptor. activation, % at 3 µM. P08173. AID 624126. actives 0.4% (n = 360,000). CHO-K1 hM4/Gqi5, Fluo-8 calcium fluorescence, ACh EC20; 0% = ACh EC20, 100% = maximal ACh;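 active = activation above its plate's cutoff, the mean activation of sample wells plus 3 SD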
CHRM5 PAM: CHRM5 positive allosteric modulation; P08912; CHO-K1 hM5, Fluo-8 calcium, ACh EC20 PAM; 0% = ACh EC20, 100% = ACh EC100; activation, % at 3 µM; actives 0.3% (n = 360,000); AID 624038;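 active = activation above the run cutoff, the mean activation of all test compounds plus 3 SD, cut at about 18% in these data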
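system = human M5 receptor in CHO-K1 cells | compound = one concentration, 3 µM final (nominal) | schedule = Post-acetylcholine fluorescence recording 140 s | signal = Fluo-8 calcium dye fluorescence, kinetic read | benchmarks = low control EC20 acetylcholine (0%), high control EC100 acetylcholine (100%) | repeats = singlicate, one well per test compound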
M5 antag: CHRM5 antagonism in calcium assay. inhibition, % at 3 µM. P08912. AID 624040. CHO-hM5 cells, Fluo-8 calcium fluorescence, ACh EC80. actives 0.59% (n = 360,000);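 active = inhibition above a per-plate cutoff, the mean of that plate's test compounds plus 3 SD, cut at about 27% in these data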;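 note: 0% = acetylcholine EC80 with DMSO and 100% = DMSO without agonist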
* hit, by the source's call. Hits are enriched below; roughly 1.9% of the tested compounds scored in any of these assays.

SMILES	M4 ag	CHRM5 agonist	CHRM4 antagonist	CHRM4 PAM	CHRM5 PAM	M5 antag
CC[C@H](C)[C@H]1CNC(=S)N1CC1CCN(CCCC2CCCC2)CC1	2	-3	27*	-14	-17	16
CCOC(=O)CSc1nnc(-c2c[nH]c3ccccc23)o1	-2	1	100*	-17	-3	4
COCCOc1ccc(C(F)(F)F)cc1NC(=O)c1ccccc1	0	1	-2	12	-5	1
O=C(Nc1ccc(-n2nncc2-c2ccco2)cc1)c1ccc(F)cc1	5	-3	22	-4	-10	12
O=C(CSc1ccc2nnc(-c3cccnc3)n2n1)Nc1ccc(F)cc1	2	-1	-5	4	-1	-4
Cc1ccc(CC2C(=O)N(c3ccc(C)cc3)C(=O)C2C)cc1 (stereo not drawn)	0	-7	-26	11	-1	-16
c1ccc2sc(-c3ccncc3)nc2c1	1	-3	-2	0	32*	28*
CC(C)c1nc2n[nH]c(N)c2c2c1CCCC2	1	4	-2	23*	16	-8
O=C(O)c1cccc2c1C(=O)N(Cc1ccncc1)C2	1	0	20	32*	5	-1
O=C(Nc1cccc(S(=O)(=O)NC2=NCCC2)c1)c1cc(F)c(F)c(F)c1F	3	1	-5	6	-2	8
O=C(Nc1cccnc1Cl)C1CCCN(c2ncnc3c2nc2n3CCCCC2)C1 (stereo not drawn)	3	-5	-35	18*	4	-15
COc1ccc(Cc2nnc(NC(=O)CSc3ccccc3)s2)cc1OC	14	28*	-6	1	-1	-3
COc1ccccc1NC(=O)CN1CCN(CC(=O)Nc2ccc(OC)c(OC)c2)CC1	2	0	3	-1	-2	4
CCc1ccc(N/C(SC)=C(/C#N)C(N)=O)cc1	-1	2	-11	3	-4	-5
CC(C)(C)n1nnnc1C(c1ccccc1OC(F)(F)F)N1CCN(C/C=C/c2ccccc2)CC1 (stereo not drawn)	3	-8	8	-12	-21	15
CC1(C)NC(=O)N(CC(=O)OCC(=O)Nc2c(Br)cc([N+](=O)[O-])cc2Br)C1=O	7	4	-1	-1	-5	4
CC(=O)Nc1ccc(NC(=O)CSc2ncc(C(=O)Nc3ccc(F)cc3)c(=O)n2C)cc1	1	-1	8	18*	-1	-1
CCCc1cc(C(=O)NNC(=S)NC2CCCCC2)cs1	4	-1	2	18*	4	4
CCOC(=O)C=C1CCN(c2ncc(C(F)(F)F)cc2Cl)CC1	0	0	-4	-3	-6	5
CN(C(=O)c1cccc(NC(=O)Cc2ccc(NC(=O)C3CCN(C(=O)C4CCCC4)CC3)cc2)c1)C1CC1	0	0	-10	0	0	1
CC(=O)C1=C(C)NC(=O)NC1c1cccc(O)c1 (stereo not drawn)	0	-3	3	8	-1	0
Cc1ccc(Cn2nnc3c(=O)[nH]c(C4CCN(S(=O)(=O)c5ccc(S(=O)(=O)NC6CC6)cc5)CC4)nc32)cc1	1	-6	12	-10	2	1
COc1ccc([C@H]2C(C#N)=C([S-])N[C@](C)(O)[C@@H]2[n+]2ccccc2)cc1	1	-18	40*	-15	-19	-4
CCc1cc2c3c(c1)C(C)CC(C)(C)N3C(=O)C2=O (stereo not drawn)	-2	26*	8	-1	0	-9
CN(C)c1ccc(NC(=O)CN2CCC(N3CCCCC3)CC2)cc1	1	-3	-17	7	24*	0
SMILES	M4 ag	CHRM5 agonist	CHRM4 antagonist	CHRM4 PAM	CHRM5 PAM	M5 antag
Cc1cccc(NC(=O)c2sc3nc(-c4ccc(F)cc4)cn3c2C)n1	4	-7	0	-7	-18	32*
Cc1nn2c(SCC(=O)c3cccs3)cc(C(C)(C)C)nc2c1-c1ccccc1	1	0	-3	7	2	6
Cn1nc(OC(=O)Nc2cccc(Cl)c2)cc1C(F)(F)F	15	6	5	1	-17	27*
O=C1Nc2ccc(Br)cc2/C1=C/C1CC=CCC1 (stereo not drawn)	0	3	-14	14	26*	2
CC1CCCC(NC(=O)CSc2ncccn2)C1C (stereo not drawn)	0	-1	-4	6	12	11
OCCCc1cn(Cc2ccccc2)c2ccccc12	0	-3	-7	-2	3	0
Cc1ccc(S(=O)(=O)Nc2cccc3ncccc23)cc1	4	-1	-5	12	-2	-1
Cc1nn(-c2ccccc2)c(C)c1C(=O)OCC(=O)N1c2ccccc2NC(=O)C1(C)C	17	8	33*	-15	-21	22
Cc1ccc2nc(-c3cccc(-c4cccc(Cl)c4)c3)c(NCc3ccccc3)n2c1	7	-3	28*	-10	-32	28*
CCCCCCCCCCn1c2c(c(=N)c3c1CCC3)CCC2	8	-3	28*	-28	-20	39*
CCOCCCNC(=O)C(NC(=O)CNC(C)=O)c1ccc(C)cc1 (stereo not drawn)	0	2	7	3	5	-3
Cc1cccc(-n2cnc3sc(C)c(C)c3c2=O)c1	0	-8	0	0	-11	35*
CC1CCC(C(C)C)C(OC(=O)C[n+]2cc(-c3ccc(Cl)cc3)n3c2CCCCC3)C1 (stereo not drawn)	2	-9	19	-15	-16	75*
Cc1cccc(CSc2nncc(=O)[nH]2)c1	1	1	-14	15*	-4	-5
Cc1cc2cc(CNC(=O)c3ccc(S(=O)(=O)N4CCCCC4)cc3)ccc2n1C	6	2	16	-7	-8	0
CC(C)CCNC(=O)CO/N=C/c1ccccc1OC(F)F	0	-4	0	11	0	-1
CC(C)C(=O)Nc1cccc(C(=O)N2CCCCC2C)c1 (stereo not drawn)	0	1	-17	6	21*	-15
Cc1ccc2nc(C)c(CN3CCN(c4ccc([N+](=O)[O-])cc4Cl)CC3)n2c1	12	-2	26*	-15	-14	38*
O=S(=O)(c1ccc(Cl)cc1)N1CCCC1c1nc2ccccc2s1 (stereo not drawn)	1	-5	-2	2	-4	4
Cc1cc(=O)[nH]c(SCC(=O)c2ccccc2)c1C#N	2	3	-11	34*	6	-5
Cc1nc(-c2cccc(NC(=O)C3CCCCC3)c2)cs1	3	-1	-16	8	26*	-29

Screening data from PubChem BioAssay.
